# Measurements gathered from unrelated publications.
# Lines come from different studies, so protocols differ.
SMILES,host,matrix,route,dose,setting,measurement,value
CC(=Nc1ccc(N=Cc2cnccn2)cc1)N(C)C,male Sprague-Dawley rat,plasma,intravenous,20 mg/kg,,AUC(0-t),254 ng·h/mL
O=C(C=Cc1ccccc1)Nc1cc(-c2ccnc(N3CCC(O)CC3)c2)ccn1,female Sprague-Dawley rat,plasma,intravenous,5 mg/kg,,AUC(0-inf),375 ng·h/mL
N#C[C@@]12C[C@@H]1[C@@H](n1cnc3c(N[C@@H](C4CCC4)C4CC4)nc(I)nc31)[C@H](O)[C@@H]2O,male Wistar rat,plasma,oral,3 mg/kg,,AUC(0-t),66.4 ng·h/mL
C[C@H]1[C@@H](O)O[C@@H]2O[C@@]3(C)CC[C@H]4[C@H](C)CC[C@@H]1[C@@]24OO3,Sprague-Dawley rat,plasma,oral,10 mg/kg,,AUC(0-inf),205 ng·h/mL
CC1(CN)CCN(c2cnc3c(Sc4ccncc4Cl)n[nH]c3n2)CC1,male Sprague-Dawley rat,plasma,intravenous,2 mg/kg,,AUC,151 ng·h/mL
COc1ccc2cc3n(c(=O)c2c1OC)CCc1cc2c(cc1-3)OCO2,male Sprague-Dawley rat,blood,oral,50 mg/kg,,AUC(0-t),701 ng·h/mL
O=C1c2ccncc2C(=O)c2c1[nH]c1ccccc21,rat,plasma,intravenous,1 mg/kg,single dose,AUC(0-inf),1.43 µM·h
O=C1CC[C@H](N2Cc3cc(N4CCN(CC5CCN(c6ccc([C@@H]7c8ccc(O)cc8CC[C@@H]7c7ccccc7)cc6)CC5)CC4)ccc3C2=O)C(=O)N1,female Sprague-Dawley rat,plasma,oral,20 mg/kg,fed,AUC(0-t),18400 ng·h/mL
